Measurements reported in ChEMBL document CHEMBL1165965, “Synthesis and structure-activity relationships of 1,2,3,4-tetrahydropyrido[2,3-b]pyrazines as potent and selective inhibitors of the anaplastic lymphoma kinase” (Bioorg Med Chem, 2010).

Legend:
[1] = molecular target: T1, Hormonally up-regulated neu tumor-associated kinase (Homo sapiens) (UniProt P57058); assay: Inhibition of HUNK at 1 uM
T1 sequence (whole entry): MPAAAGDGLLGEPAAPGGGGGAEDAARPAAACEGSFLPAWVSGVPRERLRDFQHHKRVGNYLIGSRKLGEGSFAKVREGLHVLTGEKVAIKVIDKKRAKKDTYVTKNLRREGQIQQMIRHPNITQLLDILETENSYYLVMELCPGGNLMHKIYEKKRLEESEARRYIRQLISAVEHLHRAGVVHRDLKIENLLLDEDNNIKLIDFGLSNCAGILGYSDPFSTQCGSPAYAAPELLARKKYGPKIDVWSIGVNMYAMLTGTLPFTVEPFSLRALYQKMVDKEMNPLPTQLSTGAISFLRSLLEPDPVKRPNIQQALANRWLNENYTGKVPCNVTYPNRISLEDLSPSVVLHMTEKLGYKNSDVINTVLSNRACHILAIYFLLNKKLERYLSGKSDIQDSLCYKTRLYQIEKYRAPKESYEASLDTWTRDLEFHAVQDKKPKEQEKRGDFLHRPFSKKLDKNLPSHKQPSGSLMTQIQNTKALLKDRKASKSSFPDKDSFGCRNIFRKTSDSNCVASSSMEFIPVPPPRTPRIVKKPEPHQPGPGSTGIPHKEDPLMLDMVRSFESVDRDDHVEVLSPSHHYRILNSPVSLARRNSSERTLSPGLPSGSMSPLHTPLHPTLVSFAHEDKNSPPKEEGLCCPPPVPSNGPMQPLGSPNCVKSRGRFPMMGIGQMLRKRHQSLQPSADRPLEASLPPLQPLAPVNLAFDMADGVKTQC

[2] = molecular target: T2, Tyrosine-protein kinase Mer (Homo sapiens) (UniProt Q12866); assay: Inhibition of MERTK at 1 uM
T2 sequence (whole entry): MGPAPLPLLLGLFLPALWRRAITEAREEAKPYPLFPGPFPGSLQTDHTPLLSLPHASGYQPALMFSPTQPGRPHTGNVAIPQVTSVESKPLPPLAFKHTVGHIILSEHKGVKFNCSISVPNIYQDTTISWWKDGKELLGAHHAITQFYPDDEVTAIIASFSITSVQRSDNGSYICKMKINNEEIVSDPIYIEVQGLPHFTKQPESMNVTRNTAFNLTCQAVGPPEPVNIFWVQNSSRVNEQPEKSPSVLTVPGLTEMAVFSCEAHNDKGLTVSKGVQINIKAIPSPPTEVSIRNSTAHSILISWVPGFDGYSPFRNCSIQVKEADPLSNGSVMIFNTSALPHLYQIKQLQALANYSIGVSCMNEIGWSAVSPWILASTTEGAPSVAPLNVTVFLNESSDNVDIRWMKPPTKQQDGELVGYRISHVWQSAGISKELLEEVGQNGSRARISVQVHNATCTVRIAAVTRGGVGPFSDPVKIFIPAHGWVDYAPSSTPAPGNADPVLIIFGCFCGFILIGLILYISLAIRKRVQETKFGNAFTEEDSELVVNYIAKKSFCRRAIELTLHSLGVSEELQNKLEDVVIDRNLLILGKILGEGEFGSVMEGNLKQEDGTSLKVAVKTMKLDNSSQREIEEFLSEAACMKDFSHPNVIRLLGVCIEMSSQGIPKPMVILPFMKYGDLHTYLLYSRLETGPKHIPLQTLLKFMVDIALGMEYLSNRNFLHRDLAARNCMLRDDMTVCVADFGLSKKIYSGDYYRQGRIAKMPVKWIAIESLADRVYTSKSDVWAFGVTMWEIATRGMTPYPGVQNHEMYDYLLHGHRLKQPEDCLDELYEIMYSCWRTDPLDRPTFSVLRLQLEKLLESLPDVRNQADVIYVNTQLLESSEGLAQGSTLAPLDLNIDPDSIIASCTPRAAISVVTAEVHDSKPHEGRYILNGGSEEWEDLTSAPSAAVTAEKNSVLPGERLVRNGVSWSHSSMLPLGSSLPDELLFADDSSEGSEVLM
Outline: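 Kinase-panel screen using KINOMEscan technology, with 250–400 kinases per panel. Each compound was tested at a single concentration, and inhibition of each kinase was recorded. Selectivity was summarised as S(90), the fraction of kinases inhibited by more than 90%.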

[3] = molecular target: Serine/threonine-protein kinase NIM1 (Homo sapiens) (UniProt Q8IY84); assay: Inhibition of NIM1 at 1 uM
[4] = molecular target: Phosphatidylinositol 4,5-bisphosphate 3-kinase catalytic subunit beta isoform (Homo sapiens) (UniProt P42338); assay: Inhibition of PIK3CB at 1 uM
[5] = molecular target: Serine/threonine-protein kinase 16 (Homo sapiens) (UniProt O75716); assay: Inhibition of STK16 at 1 uM
[6] = molecular target: Serine/threonine-protein kinase B-raf (Homo sapiens) (UniProt P15056); assay: Inhibition of BRAF at 1 uM
Outline: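 Ambit KINOMEscan screen at a single concentration across a 250–400 kinase panel, recorded as percent inhibition. Selectivity was expressed as S(90), the fraction of kinases inhibited >90%.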

[7] = molecular target: Dual specificity protein kinase CLK3 (Homo sapiens) (UniProt P49761); assay: Inhibition of CLK3 at 1 uM
Outline: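 Single-concentration screen using Ambit Bioscience KINOMEscan technology across a panel of 250–400 kinases. Per-kinase inhibition from this screen was summarized as S(90), the fraction of kinases inhibited by more than 90%.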

[8] = molecular target: Serine/threonine-protein kinase/endoribonuclease IRE1 (Homo sapiens) (UniProt O75460); assay: Inhibition of ERN1 at 1 uM

Measured: inhibition

Serine/threonine-protein kinase/endoribonuclease IRE1 (Homo sapiens), sequence (O75460 19-977 limits assumed): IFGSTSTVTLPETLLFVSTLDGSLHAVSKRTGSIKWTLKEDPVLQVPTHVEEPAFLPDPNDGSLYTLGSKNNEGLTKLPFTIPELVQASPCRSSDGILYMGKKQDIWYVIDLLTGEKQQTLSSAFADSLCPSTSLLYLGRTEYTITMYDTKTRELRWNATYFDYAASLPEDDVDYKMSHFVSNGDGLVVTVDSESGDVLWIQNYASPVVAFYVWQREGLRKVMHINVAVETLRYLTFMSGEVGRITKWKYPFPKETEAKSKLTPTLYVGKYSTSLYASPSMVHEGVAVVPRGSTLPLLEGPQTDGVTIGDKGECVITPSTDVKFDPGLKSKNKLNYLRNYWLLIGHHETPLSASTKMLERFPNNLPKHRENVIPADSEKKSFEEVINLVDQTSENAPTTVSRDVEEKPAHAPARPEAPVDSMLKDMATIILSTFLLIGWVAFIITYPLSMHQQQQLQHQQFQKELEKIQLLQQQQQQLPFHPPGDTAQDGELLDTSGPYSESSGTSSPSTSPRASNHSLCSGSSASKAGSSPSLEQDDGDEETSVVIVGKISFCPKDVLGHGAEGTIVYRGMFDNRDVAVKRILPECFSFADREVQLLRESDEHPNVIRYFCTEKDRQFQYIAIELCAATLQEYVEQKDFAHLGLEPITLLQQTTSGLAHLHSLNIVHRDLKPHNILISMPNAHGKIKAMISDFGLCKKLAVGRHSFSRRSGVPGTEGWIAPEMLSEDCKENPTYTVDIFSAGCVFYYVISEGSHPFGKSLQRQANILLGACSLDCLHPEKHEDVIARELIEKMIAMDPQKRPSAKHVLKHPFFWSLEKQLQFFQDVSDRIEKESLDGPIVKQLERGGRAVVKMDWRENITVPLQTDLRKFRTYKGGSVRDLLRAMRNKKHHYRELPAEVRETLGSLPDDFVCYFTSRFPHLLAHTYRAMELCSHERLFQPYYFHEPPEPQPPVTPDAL
Phosphatidylinositol 4,5-bisphosphate 3-kinase catalytic subunit beta isoform (Homo sapiens), sequence (P42338 whole entry, looked up, canonical isoform): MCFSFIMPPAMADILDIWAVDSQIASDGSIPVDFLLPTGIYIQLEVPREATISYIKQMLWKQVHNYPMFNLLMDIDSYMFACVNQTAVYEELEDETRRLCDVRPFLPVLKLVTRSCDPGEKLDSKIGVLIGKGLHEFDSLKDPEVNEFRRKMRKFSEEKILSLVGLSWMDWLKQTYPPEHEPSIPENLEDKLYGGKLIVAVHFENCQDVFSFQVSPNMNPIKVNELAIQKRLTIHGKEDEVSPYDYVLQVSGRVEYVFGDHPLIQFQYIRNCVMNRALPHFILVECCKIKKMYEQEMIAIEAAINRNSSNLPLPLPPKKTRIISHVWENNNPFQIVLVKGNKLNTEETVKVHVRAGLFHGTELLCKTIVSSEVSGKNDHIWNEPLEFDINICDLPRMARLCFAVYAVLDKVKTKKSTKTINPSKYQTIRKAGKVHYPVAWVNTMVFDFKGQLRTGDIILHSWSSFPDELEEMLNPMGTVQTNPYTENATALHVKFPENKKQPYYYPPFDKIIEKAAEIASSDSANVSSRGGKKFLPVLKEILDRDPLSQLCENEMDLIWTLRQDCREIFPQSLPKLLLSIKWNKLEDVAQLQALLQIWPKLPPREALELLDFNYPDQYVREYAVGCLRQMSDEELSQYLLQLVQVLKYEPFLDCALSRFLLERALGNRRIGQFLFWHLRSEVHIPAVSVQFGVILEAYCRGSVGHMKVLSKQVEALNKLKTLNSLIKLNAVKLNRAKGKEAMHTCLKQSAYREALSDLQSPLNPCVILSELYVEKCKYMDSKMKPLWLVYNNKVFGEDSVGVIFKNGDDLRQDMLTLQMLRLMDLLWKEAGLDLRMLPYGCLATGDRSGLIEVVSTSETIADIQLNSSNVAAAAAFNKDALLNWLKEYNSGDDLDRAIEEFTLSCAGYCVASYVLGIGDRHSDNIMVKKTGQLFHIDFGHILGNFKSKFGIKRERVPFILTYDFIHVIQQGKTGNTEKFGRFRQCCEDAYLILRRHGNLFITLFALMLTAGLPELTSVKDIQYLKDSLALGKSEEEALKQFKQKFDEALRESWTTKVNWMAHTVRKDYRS
Serine/threonine-protein kinase NIM1 (Homo sapiens), sequence (Q8IY84 whole entry, canonical isoform): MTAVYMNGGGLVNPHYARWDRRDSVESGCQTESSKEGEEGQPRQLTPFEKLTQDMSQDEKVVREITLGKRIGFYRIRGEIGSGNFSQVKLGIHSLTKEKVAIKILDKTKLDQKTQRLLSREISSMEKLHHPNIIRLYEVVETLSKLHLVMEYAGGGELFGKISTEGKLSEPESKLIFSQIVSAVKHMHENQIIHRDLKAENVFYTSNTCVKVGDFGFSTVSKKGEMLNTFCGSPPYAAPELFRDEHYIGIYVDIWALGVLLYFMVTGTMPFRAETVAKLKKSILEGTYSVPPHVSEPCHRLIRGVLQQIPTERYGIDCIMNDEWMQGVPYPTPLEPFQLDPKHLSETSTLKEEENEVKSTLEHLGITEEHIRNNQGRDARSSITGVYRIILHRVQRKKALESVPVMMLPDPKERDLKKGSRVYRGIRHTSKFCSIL
Dual specificity protein kinase CLK3 (Homo sapiens), sequence (P49761 whole entry, looked up): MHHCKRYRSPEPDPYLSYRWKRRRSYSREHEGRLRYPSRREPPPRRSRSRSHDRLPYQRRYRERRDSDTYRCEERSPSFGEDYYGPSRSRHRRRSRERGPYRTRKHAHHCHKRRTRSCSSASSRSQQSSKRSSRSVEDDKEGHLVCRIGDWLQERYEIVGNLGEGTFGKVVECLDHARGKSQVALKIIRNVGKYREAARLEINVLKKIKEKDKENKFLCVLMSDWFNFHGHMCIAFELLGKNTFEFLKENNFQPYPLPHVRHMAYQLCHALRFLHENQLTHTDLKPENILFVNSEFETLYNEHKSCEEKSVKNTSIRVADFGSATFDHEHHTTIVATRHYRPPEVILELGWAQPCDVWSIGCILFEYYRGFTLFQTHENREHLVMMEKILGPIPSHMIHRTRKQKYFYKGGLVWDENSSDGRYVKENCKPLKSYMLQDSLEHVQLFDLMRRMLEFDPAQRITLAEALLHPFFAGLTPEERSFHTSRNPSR
Serine/threonine-protein kinase 16 (Homo sapiens), sequence (O75716 whole entry): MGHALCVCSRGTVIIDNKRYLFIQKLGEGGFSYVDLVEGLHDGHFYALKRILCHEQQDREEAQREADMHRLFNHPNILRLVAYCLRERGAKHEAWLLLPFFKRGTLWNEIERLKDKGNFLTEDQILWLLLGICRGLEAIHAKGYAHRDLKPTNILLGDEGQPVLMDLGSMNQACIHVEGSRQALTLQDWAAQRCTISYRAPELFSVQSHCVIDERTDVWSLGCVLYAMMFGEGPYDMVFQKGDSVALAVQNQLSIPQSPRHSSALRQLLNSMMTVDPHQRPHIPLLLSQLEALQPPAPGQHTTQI
Serine/threonine-protein kinase B-raf (Homo sapiens), sequence (P15056 whole entry): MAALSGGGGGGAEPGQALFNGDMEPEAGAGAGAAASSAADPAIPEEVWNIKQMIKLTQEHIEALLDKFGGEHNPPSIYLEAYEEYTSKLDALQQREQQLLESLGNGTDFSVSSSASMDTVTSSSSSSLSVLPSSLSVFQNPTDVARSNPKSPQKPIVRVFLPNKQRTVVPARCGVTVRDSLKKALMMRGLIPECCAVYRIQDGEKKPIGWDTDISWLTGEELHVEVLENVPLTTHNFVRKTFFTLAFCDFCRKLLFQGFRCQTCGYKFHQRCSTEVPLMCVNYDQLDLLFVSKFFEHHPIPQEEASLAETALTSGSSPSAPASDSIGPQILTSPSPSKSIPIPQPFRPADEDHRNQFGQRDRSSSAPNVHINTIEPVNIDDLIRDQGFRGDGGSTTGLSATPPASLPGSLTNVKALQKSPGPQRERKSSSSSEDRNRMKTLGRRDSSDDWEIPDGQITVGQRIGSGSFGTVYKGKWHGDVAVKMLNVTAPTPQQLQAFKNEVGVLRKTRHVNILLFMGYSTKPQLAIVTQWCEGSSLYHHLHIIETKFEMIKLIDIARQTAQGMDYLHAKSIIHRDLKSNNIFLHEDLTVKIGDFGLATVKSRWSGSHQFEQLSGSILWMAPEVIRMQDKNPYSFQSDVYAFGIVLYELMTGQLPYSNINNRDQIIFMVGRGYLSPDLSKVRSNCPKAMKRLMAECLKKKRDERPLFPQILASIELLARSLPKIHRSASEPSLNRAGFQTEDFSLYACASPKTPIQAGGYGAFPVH

CN1CCN(c2ccc(-c3cnc4c(c3)N(Cc3cc(F)ccc3F)CCN4)cn2)CC1
< 50%: [1] | [2] | [3] | [4] | [5] | [6] | [7] | [8]

CC(=O)N1CCN(c2cc(-c3cnc4c(c3)N(Cc3cc(Cl)ccc3C(F)(F)F)CCN4)ccn2)CC1
< 50%: [1] | [2] | [3] | [4] | [5] | [6] | [7] | [8]

CN1CCN(c2ccc(-c3cnc4c(c3)N(Cc3c(F)ccc(F)c3Cl)CCN4)cn2)CC1
< 50%: [1] | [2] | [3] | [4] | [5] | [6] | [7] | [8]

FC(F)(F)c1ccc(Cl)cc1CN1CCNc2ncc(-c3ccnc(N4CCNCC4)c3)cc21
< 50%: [1] | [2] | [3] | [4] | [5] | [6] | [7] | [8]

CN1CCN(c2ccc(-c3cnc4c(c3)N(Cc3cc(Cl)ccc3Cl)CCN4)cn2)CC1
< 50%: [1] | [2] | [3] | [4] | [5] | [6] | [7] | [8]

O=C(c1ccc(-c2cnc3c(c2)N(Cc2cc(Cl)ccc2C(F)(F)F)CCN3)cc1)N1CCC(N2CCCC2)CC1
< 50%: [2] | [5] | [6] | [7]

O=C(O)c1ccc(-c2cnc3c(c2)N(Cc2cc(Cl)ccc2C(F)(F)F)CCN3)cc1
< 50%: [2] | [5] | [6] | [7]

CN1CCN(c2ccc(-c3cnc4c(c3)N(Cc3cc(Cl)ccc3C(F)(F)F)CCN4)cn2)CC1
< 50%: [1] | [2] | [3] | [4] | [5] | [6] | [7] | [8]

O=C(c1ccc(-c2cnc3c(c2)N(Cc2cc(Cl)ccc2C(F)(F)F)CCN3)cc1)N1CCCCC1
< 50%: [2] | [5] | [6] | [7]

COC1CCN(C(=O)c2ccc(-c3cnc4c(c3)N(Cc3cc(Cl)ccc3C(F)(F)F)CCN4)cc2)CC1
< 50%: [2] | [5] | [6] | [7]
